Key:
Type in all cases: functional
[1] = In vitro inhibition of Arachidonic acid (100 uM) induced platelet aggregatory activity.
[2] = In vitro inhibition of Collagen (10 ug/mL) induced platelet aggregatory activity.
[3] = Percentage inhibition against thrombin induced platelet aggregatory activity; design: concentration or dose not given beside the values
[4] = Inhibitory concentration required against Arachidonic acid (100 uM) induced platelet aggregatory activity
Summary of the method: (§1)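 Platelets were preincubated with test agent or vehicle (DMSO 0.5%) at 37 °C for 3 min before the inducer was added, and aggregation was then followed. Aspirin served as the positive control. IC50 values are reported as means ± SE (n=3).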

[5] = Percentage inhibition against platelet activating factor (2 ng/mL) induced platelet aggregatory activity
[6] = Percentage inhibition against Platelet activating factor (2 ng/mL) induced platelet aggregatory activity
[7] = In vitro inhibition of Collagen (10 ug/mL) induced platelet aggregatory activity; summary of the method: as §1

Row | SMILES | Inhibition [1] [%] | IC50 [2] [µM] | Inhibition [3] [%] | IC50 [4] [µM] | Inhibition [5] [%] | IC50 [6] [µM] | Inhibition [7] [%]
1 | COc1cc2ccnc(C(=O)c3ccc(Cl)cc3)c2cc1OC | 11 | 89.2 | 9 |  |  |  | 
2 | COc1cc2ccnc(Cc3ccc(Br)cc3)c2cc1OC |  | 55.6 | 11 | 94 | 8 |  | 
3 | COc1cc2c(cc1OC)C(C(=O)c1ccc(Cl)cc1)=NCC2 | 48 | 66.1 | 18 |  | 22 |  | 
4 | COc1ccc(Cc2nccc3cc(OC)c(OC)cc23)cc1 |  | 36.7 | 26 | 59.2 | 52 |  | 
5 | COc1cc2ccnc(C(=O)c3ccccc3Cl)c2cc1OC |  | 52.1 | 30 | 77.1 |  | 82 | 
6 | COc1ccc(C(O)c2nccc3cc(OC)c(OC)cc23)cc1 (stereo unspecified) | 44 | 58.9 | 9 |  | 18 |  | 
7 | COc1cc2ccnc(Cc3ccccc3Br)c2cc1OC | 46 | 99.2 | 7 |  | 8 |  | 
8 | COc1ccc(C(=O)C2=NCCc3cc(OC)c(OC)cc32)cc1 | 19 | 87 | 10 |  | 41 |  | 
9 | COc1cc2ccnc(C(=O)c3ccccc3Br)c2cc1OC | 49 | 77.3 | 6 |  | 25 |  | 
10 | COc1cc2ccnc(C(=O)c3ccccc3OC)c2cc1OC | 50 |  | 1 |  | 35 |  | 39
11 | COc1cc2ccnc(Cc3cccc(Br)c3)c2cc1OC |  | 48.9 | 8 | 68.8 | 23 |  | 
12 | COc1cc2ccnc(C(=O)c3cccc(Br)c3)c2cc1OC | 35 | 69 | 5 |  |  | 85 | 
13 | COc1cc2ccnc(C(=O)c3ccc(Br)cc3)c2cc1OC | 22 |  | 5 |  | 44 |  | 36
14 | COc1cccc(C(=O)c2nccc3cc(OC)c(OC)cc23)c1 |  | 39.1 | 46 | 37.7 |  | 73 | 
15 | COc1cc2c(cc1OC)C(C(=O)c1ccc(Br)cc1)=NCC2 | 6 |  | 4 |  | 10 |  | 20
16 | COc1cc2ccnc(Cc3ccccc3Cl)c2cc1OC | 34 | 72.3 | 8 |  | 13 |  | 
17 | COc1ccc(C(=O)c2nccc3cc(OC)c(OC)cc23)cc1 | 20 | 97 | 4 |  |  | 64.7 | 
18 | COc1cc2ccnc(C(=O)c3cccc(Cl)c3)c2cc1OC | 35 | 72.6 | 4 |  | 47 |  | 
19 | COc1ccccc1Cc1nccc2cc(OC)c(OC)cc12 |  | 51.2 | 8 | 66.2 | 20 |  | 
20 | COc1cc2c(cc1OC)C(C(=O)c1ccccc1Cl)=NCC2 | 27 | 88.1 | 9 |  | 20 |  | 
21 | COc1cc2ccnc(Cc3ccc(Cl)cc3)c2cc1OC |  | 32.7 | 28 | 51.3 | 26 |  | 
22 | COc1cccc(C(=O)C2=NCCc3cc(OC)c(OC)cc32)c1 | 48 |  | 14 |  | 15 |  | 31
23 | COc1cccc(Cc2nccc3cc(OC)c(OC)cc23)c1 | 39 |  | 5 |  | 12 |  | 46
24 | COc1cc2c(cc1OC)C(C(=O)c1cccc(Br)c1)=NCC2 | 23 | 74.5 | 4 |  |  | 75.8 | 
25 | COc1cc2c(cc1OC)C(C(=O)c1cccc(Cl)c1)=NCC2 | 25 |  | 3 |  | 32 |  | 35
26 | COc1cc2c(cc1OC)C(C(=O)c1ccccc1OC)=NCC2 | 21 |  | 8 |  | 26 |  | 18
27 | COc1cc2ccnc(Cc3cccc(Cl)c3)c2cc1OC |  | 73.6 | 18 | 90.2 | 11 |  | 
28 | CC(=O)Oc1ccccc1C(=O)O [ASPIRIN] |  | 34.9 | 81 | 34.6 | 2 |  | 

Source: ChEMBL document CHEMBL1146621, “Antiplatelet activity of benzylisoquinoline derivatives oxidized by cerium(IV) ammonium nitrate” (Bioorg Med Chem Lett, 2003)
